Activity calls are given as the source filed them. No cut-off for these calls is given here.
Legend:
[1] = test system: MM1.S; test: Upregulation of ALPK1 gene in human MM1.S cells at 1 uM for 6 days by; format: functional, cell-based; details: time 6.0 day
[2] = test system: RPMI-8226; test: Upregulation of ENC1 gene in human RPMI-8226 cells at 1 uM for 6 days by; format: functional, cell-based; details: time 6.0 day
Summary of the method: (§1)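 Human myeloma lines RPMI-8226 and MM.1S exposed to 1 μM DOT1L inhibitor, or DMSO, for 6 days. Whole-genome expression profiled on gene expression microarray.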

[3] = test system: RPMI-8226; test: Upregulation of DDIT4L gene in human RPMI-8226 cells at 1 uM for 6 days by; format: functional, cell-based; details: time 6.0 day; summary of the method: as §1
[4] = test system: RPMI-8226; test: Upregulation of POPDC2 gene in human RPMI-8226 cells at 1 uM for 6 days by; format: functional, cell-based; details: time 6.0 day
[5] = test system: RPMI-8226; test: Upregulation of IL13RA1 gene in human RPMI-8226 cells at 1 uM for 6 days by; format: functional, cell-based; details: time 6.0 day
[6] = test system: KMS-12-PE; test: Antiproliferative activity against human KMS-12-PE cells assessed as reduction in cell viability measured at 1 uM for 18 days; format: functional, cell-based; details: time 18.0 day
[7] = test system: RPMI-8226; test: Upregulation of IFN in human RPMI-8226 cells assessed as increase in ISG15 gene at 1 uM for 6 days by qRT-PCR analysis; details: time 6.0 day
[8] = test system: KMS-12-BM; test: Upregulation of DOT1L in human KMS-12-BM cells by qRT-PCR analysis; format: functional, cell-based
Summary of the method: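 Basal DOT1L transcript in untreated myeloma cell lines measured by qRT-PCR, normalized to ACTB; mean of 3 replicates with SEM.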

[9] = test system: MM1.S; test: Upregulation of AMY1C gene in human MM1.S cells at 1 uM for 6 days by; format: functional, cell-based; details: time 6.0 day
[10] = test system: MM1.S; test: Upregulation of HLA-DRB1 gene in human MM1.S cells at 1 uM for 6 days by; format: functional, cell-based; details: time 6.0 day
[11] = test system: RPMI-8226; test: Induction of apoptosis in human RPMI-8226 cells assessed as viable cells at 1 uM for 3 days by annexin-V based propidium iodide staining based flow cytometric analysis (reference value: 91.2%); format: functional; details: RPMI-8226, 72 h, time 3 day, read-out: Activity
[12] = test system: MM1.S; test: Upregulation of ID2 gene in human MM1.S cells at 1 uM for 6 days by; format: functional, cell-based; details: time 6.0 day
[13] = test system: MM1.S; test: Upregulation of HLA-DMA gene in human MM1.S cells at 1 uM for 6 days by; format: functional, cell-based; details: time 6.0 day; summary of the method: as §1
[14] = test system: RPMI-8226; test: Upregulation of NOG gene in human RPMI-8226 cells at 1 uM for 6 days by; format: functional, cell-based; details: time 6.0 day
[15] = test system: RPMI-8226; test: Upregulation of SOAT2 gene in human RPMI-8226 cells at 1 uM for 6 days by; format: functional, cell-based; details: time 6.0 day
[16] = test system: RPMI-8226; test: Effect on human RPMI-8226 cells assessed as change in PRDM1 mRNA level at 1 uM for 3 days by ChIP-qPCR analysis; format: functional, cell-based; details: time 3.0 day
Summary of the method: (§2)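 ChIP-qPCR for H3K79me2 at IRF4-MYC signaling genes after 1 μM inhibitor or DMSO for 3 days. Signal normalized to input DNA. An intergenic region 28 kb upstream of KLF2 served as negative control. Mean of 3 replications ± SEM.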

[17] = test system: RPMI-8226; test: Upregulation of CAPN2 gene in human RPMI-8226 cells at 1 uM for 6 days by; format: functional, cell-based; details: time 6.0 day
[18] = test system: RPMI-8226; test: Upregulation of COL16A1 gene in human RPMI-8226 cells at 1 uM for 6 days by; format: functional, cell-based; details: time 6.0 day; summary of the method: as §1
[19] = test system: RPMI-8226; test: Upregulation of IL1RAP gene in human RPMI-8226 cells at 1 uM for 6 days by; format: functional, cell-based; details: time 6.0 day
[20] = test system: MM1.S; test: Upregulation of FZD1 gene in human MM1.S cells at 1 uM for 6 days by; format: functional, cell-based; details: time 6.0 day; summary of the method: as §1
[21] = test system: MM1.S; test: Effect on human MM1.S cells assessed as change in IRF4 mRNA level at 1 uM for 3 days by ChIP-qPCR analysis; format: functional, cell-based; details: time 3.0 day; summary of the method: as §2
[22] = test system: U-266; test: Antiproliferative activity against human U-266 cells treated 3 days at 1 uM; format: functional, cell-based; details: time 3.0 day
Summary of the method: (§3)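 Cell lines in 6-well plates, 2 × 10^4 to 8 × 10^5 cells/well, exposed to DOT1L inhibitor at 0.25-1 μM or DMSO, with medium and drug refreshed every 3 days. Viability read with Cell Counting Kit-8 on a microplate reader. Values normalized to untreated cells; mean of 3 replications ± SEM.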

[23] = test system: RPMI-8226; test: Induction of cell cycle arrest in human RPMI-8226 cells assessed as increase in accumulation of cells at G0 phase at 1 uM for 6 days; format: functional, cell-based; details: time 6.0 day
Summary of the method: (§4)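 Flow cytometric cell cycle analysis of RPMI-8226 and MM.1S cells treated with 1 μM DOT1L inhibitor or DMSO for 6 days. Sub-G1, G0-G1 and S phase populations scored. Summary is from 3 replications, mean ± SEM.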

[24] = test system: RPMI-8226; test: Induction of cell cycle arrest in human RPMI-8226 cells assessed as increase in accumulation of cells at G1 phase at 1 uM for 6 days; format: functional, cell-based; details: time 6.0 day; summary of the method: as §4
[25] = test system: MM1.S; test: Upregulation of IFN in human MM1.S cells assessed as increase in ISG15 gene at 1 uM for 6 days by qRT-PCR analysis; details: time 6.0 day
[26] = test system: MM1.S; test: Upregulation of IFN in human MM1.S cells assessed as increase in IFITM1 gene at 1 uM for 6 days by qRT-PCR analysis; details: time 6.0 day
[27] = test system: MM1.S; test: Upregulation of LRRC56 gene in human MM1.S cells at 1 uM for 6 days by; format: functional, cell-based; details: time 6.0 day
[28] = test system: RPMI-8226; test: Effect on human RPMI-8226 cells assessed as change in Myc mRNA level at 1 uM for 3 days by ChIP-qPCR analysis; format: functional, cell-based; details: time 3.0 day; summary of the method: as §2
[29] = test system: MM1.S; test: Upregulation of CLIP2 gene in human MM1.S cells at 1 uM for 6 days by; format: functional, cell-based; details: time 6.0 day; summary of the method: as §1
[30] = test system: MM1.S; test: Upregulation of IFITM1 gene in human MM1.S cells at 1 uM for 6 days by; format: functional, cell-based; details: time 6.0 day
[31] = test system: U-266; test: Antiproliferative activity against human U-266 cells assessed as reduction in cell viability measured at 1 uM for 18 days; format: functional, cell-based; details: time 18.0 day
[32] = test system: RPMI-8226; test: Induction of apoptosis in human RPMI-8226 cells assessed as necrotic cells at 1 uM for 6 days by annexin-V based propidium iodide staining based flow cytometric analysis (reference value: 3.61%); format: functional; details: time 6 day
[33] = test system: KMS-12-PE; test: Antiproliferative activity against human KMS-12-PE cells treated 3 days at 1 uM; format: functional, cell-based; details: time 3.0 day; summary of the method: as §3
[34] = test system: MM1.S; test: Induction of apoptosis in human MM1.S cells assessed as necrotic cells at 1 uM for 6 days by annexin-V based propidium iodide staining based flow cytometric analysis (reference value: 0.16%); format: functional; details: time 6 day
[35] = test system: MM1.S; test: Induction of cell cycle arrest in human MM1.S cells assessed as decrease in accumulation of cells at S phase at 1 uM for 6 days; format: functional, cell-based; details: time 6.0 day; summary of the method: as §4
[36] = test system: RPMI-8226; test: Antitumor activity against compound pretreated cells human RPMI-8226 cells at 1 uM for 3 days xenografted in SCID mouse assessed as reduction of tumor volume measured upto 36 days; format: functional, cell-based; details: time 39.0 day
Summary of the method: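 Ex vivo pretreatment: RPMI-8226 cells exposed to 1 μM DOT1L inhibitor or DMSO for 3 days. Then 1 × 10^7 cells in 200 μl RPMI-1640 injected subcutaneously into the thighs of 6-week-old C.B-17 SCID mice, with drug-treated cells in the left thigh and DMSO cells in the right. Tumor measured every 3 days by calipers; volume = length × width²/2; n = 5, mean ± SEM.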

Row | SMILES | Activity [6] | Activity [7] | viability at 1 µM [11] [%] | Activity [16] | Activity [21] | Activity [22] | Activity [23] | Activity [24] | Activity [25] | Activity [26] | Activity [28] | Activity [31] | Activity [32] [%] | Activity [33] | Activity [34] [%] | other results
1 | CC(C)N(CCCNC(=O)Nc1ccc(C(C)(C)C)cc1)C[C@H]1O[C@@H](n2cc(Br)c3c(N)ncnc32)[C@H](O)[C@@H]1O | Active | Active | 77.8 | Active | Active | inactive | Active | Active | Active | Active | Active | Active | 8.1 | inactive | 0.21 | Activity [1]: Active; Activity [2]: Active; Activity [3]: Active; Activity [4]: Active; Activity [5]: Active; Activity [8]: Active; Activity [9]: Active; Activity [10]: Active; Activity [12]: Active; Activity [13]: Active; Activity [14]: Active; Activity [15]: Active; Activity [17]: Active; Activity [18]: Active; Activity [19]: Active; Activity [20]: Active; Activity [27]: Active; Activity [29]: Active; Activity [30]: Active
2 | CC(C)N(C[C@H]1O[C@@H](n2cnc3c(N)ncnc32)[C@H](O)[C@@H]1O)[C@H]1C[C@@H](CCc2nc3cc(C(C)(C)C)ccc3[nH]2)C1 [PINOMETOSTAT] | Active | Active | 76.6 | Active | Active | inactive | Active | Active | Active | Active | Active | Active | 9.09 | inactive | 0.05 | Activity [35]: Active; Activity [36]: Active
